# CHRM4 PAM: CHRM4 positive allosteric modulation | activation, % at 3 µM | actives 0.4% (n = 360,000) | CHO-K1 hM4/Gqi5, Fluo-8 calcium fluorescence, ACh EC20; 0% = ACh EC20, 100% = maximal ACh | AID 624126;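 active = activation above its plate's cutoff, the mean activation of sample wells plus 3 SD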
# Target sequence (P08173 whole entry, looked up): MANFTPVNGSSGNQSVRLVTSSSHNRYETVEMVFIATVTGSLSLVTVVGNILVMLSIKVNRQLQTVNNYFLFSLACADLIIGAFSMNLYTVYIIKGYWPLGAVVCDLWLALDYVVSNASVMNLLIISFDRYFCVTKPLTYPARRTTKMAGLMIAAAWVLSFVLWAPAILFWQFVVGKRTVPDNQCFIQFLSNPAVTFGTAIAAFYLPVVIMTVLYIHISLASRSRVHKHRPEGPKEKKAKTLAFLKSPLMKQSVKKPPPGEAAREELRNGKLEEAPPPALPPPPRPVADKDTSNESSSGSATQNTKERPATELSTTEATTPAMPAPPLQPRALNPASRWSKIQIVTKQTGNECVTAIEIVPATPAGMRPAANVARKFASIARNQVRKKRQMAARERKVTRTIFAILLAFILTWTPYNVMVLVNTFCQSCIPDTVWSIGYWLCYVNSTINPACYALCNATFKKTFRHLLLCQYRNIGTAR
# CHRM5 antagonist: CHRM5 antagonism in calcium assay; CHO-hM5 cells, Fluo-8 calcium fluorescence, ACh EC80; inhibition, % at 3 µM; actives 0.59% (n = 360,000); AID 624040;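 active = inhibition above a per-plate cutoff, the mean of that plate's test compounds plus 3 SD, cut at about 27% in these data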;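 also: 0% = acetylcholine EC80 with DMSO and 100% = DMSO without agonist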
# CHRM5 PAM: CHRM5 positive allosteric modulation; actives 0.3% (n = 360,000); P08912; activation, % at 3 µM; CHO-K1 hM5, Fluo-8 calcium, ACh EC20 PAM; 0% = ACh EC20, 100% = ACh EC100;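 active = activation above the run cutoff, the mean activation of all test compounds plus 3 SD, cut at about 18% in these data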
#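 System – CHO-K1 hM5 cells · Compound – 3 µM, single dose · Incubation – compound preincubation 140 s before EC20 acetylcholine addition · Technique – Fluo-8 calcium fluorescence · Measure – Max/basal fluorescence ratio as % of EC20–EC100 ACh window · Benchmarks – low control EC20 acetylcholine (0%), high control EC100 acetylcholine (100%) · Replication – singlicate, one well per test compound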
# M4 antag: CHRM4 antagonism in calcium assay; CHO-hM4 cells, ACh EC80, Fluo-8 calcium fluorescence; inhibition, % at 3 µM; actives 0.73% (n = 360,000);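 active = inhibition above its plate's cutoff, the mean inhibition of sample wells plus 3 SD, cut at about 27% in these data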;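 also: 0% = acetylcholine EC80 with DMSO and 100% = DMSO without agonist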
# CHRM4 agonist: agonists of human muscarinic M4 receptor (CHRM4); actives 0.14% (n = 360,000); CHO-K1 hM4/Gqi5, Fluo-8 calcium fluorescence; vehicle 0%, full acetylcholine response 100%; AID 624127; activation, % at 3 µM;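 active = activation above the run mean over all test wells plus 3 SD, cut at about 32% in these data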;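 also: peak over basal fluorescence ratio per well then scaled between controls; 0% = DMSO wells and 100% = acetylcholine at EC100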
# M5 ag: agonists of human muscarinic M5 receptor (CHRM5) | P08912 | CHO-K1 hM5 cells, Fluo-8 calcium fluorescence; 0% DMSO wells, 100% maximal acetylcholine response | activation, % at 3 µM | actives 0.19% (n = 360,000);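 active = activation above the run's mean over test compounds plus 3 SD, cut at about 23% in these data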;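 also: signal is peak over basal fluorescence ratio across the kinetic read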
# Starred values were filed as active, the others as inactive; ! = not confirmed by another sample. Rows were chosen to be rich in hits. Some 1.9% of all compounds tested hit in one or more screens of this group.
SMILES,CHRM4 PAM,CHRM5 antagonist,CHRM5 PAM,M4 antag,CHRM4 agonist,M5 ag
O=C1COc2ccccc2C(c2nc3ccccc3[nH]2)N1C1CC1 (centres undefined),8.7,-4.1,0.0,-0.7,0.3,1.4
COc1cccc(NC(=O)Nc2ccc(C(C)(C)C)cc2)c1,-18.0,34.8*,-20.3,18.9,12.7,4.4
CCC(C#CCN1CCCCC1)(CC)OCCC#N,-14.0,24.1,-22.3,25.0,0.8,-8.2
N#CC1=C(SCC(=O)NC23CC4CC(CC(C4)C2)C3)NC(=O)C(C#N)C12CCCCC2 (centres undefined),-3.8,29.1*,-15.4,7.8,20.7,8.0
COc1ccc(-n2c(-c3ccc(Br)cc3)c[n+]3c2CCc2ccccc2-3)cc1,-11.7,17.4,-11.0,17.6,0.7,-10.0
O=S(=O)(c1cc(Br)ccc1Br)N1CCCCCC1,2.1,0.8,-1.3,-38.6,-2.8,-4.0
CC(C)Nc1ccc(Nc2ccnc3cc4ccccc4cc23)cc1,-5.3,-5.6,4.3,-11.2,7.1,-17.4
COc1cccc(Oc2ncnc(N)c2[N+](=O)[O-])c1,-2.1,-3.4,0.8,-7.2,2.3,-1.6
O=C(C1CCN(c2nnc(-n3cccc3)s2)CC1)N1CCN(Cc2ccc3c(c2)OCO3)CC1,-1.2,3.0,-4.1,-2.0,6.0,3.0
COc1ccc2c(c1)OC[C@H]1[C@H]2N2C(=O)c3cc(F)ccc3NC(=O)[C@@]2(C)[C@H]1c1ccccc1,-14.7,12.2,-27.5,56.7*,3.7,-6.1
COc1cccc(CNC(=O)c2cccc(NC(=O)C3=C(C)OCCS3)c2)c1,-1.9,8.2,-14.3,-16.5,9.6,2.1
CC(C)(C(=O)O)c1ccc([C@H](O)CCCN2CCC(C(O)(c3ccccc3)c3ccccc3)CC2)cc1,1.2,-1.2,-1.3,-1.2,1.4,11.2
O=C(COC(=O)CCS(=O)(=O)c1ccccc1)Nc1ccc(N2CCCCC2)cc1,23.1*,-10.4,4.9,-10.4,4.2,1.2
COc1ccc2c(c1)CCc1cn3nc(C)cc3nc1-2,9.5,-11.6,18.7*,-22.5,-1.3,-5.3
Cc1onc(-c2c(Cl)cccc2Cl)c1C(=O)N1CCc2ccccc21,-31.8,13.3,-18.2,37.9*,-0.6,-11.9
Cc1cc2ccccc2n1CCNCc1c(C(=O)N2CCOCC2)nc2ccccn12,-17.0,75.1*,-6.5,25.3,30.2,245.2*
O=C(O)/C=C/C(=O)c1ccc2c(c1)NC(=O)CO2,7.3,-12.4,5.5,-0.5,0.5,-0.1
Cc1cc(C)nc(NN2C(=O)/C(=C/c3ccccc3)SC2=S)n1,10.3,5.5,-6.9,3.5,-0.3,-2.3
O=C(O)CSC1c2ccccc2C(=O)N1c1ccccc1 (centres undefined),0.4,-4.2,37.5*,-13.6,0.1,-7.0
Cc1ccc(C)c(-n2sc3ccc(F)cc3c2=O)c1,-7.2,7.6,-5.0,10.2,33.2*,20.7
O=C1Nc2ccc(Br)cc2/C1=C/C1CC=CCC1 (centres undefined),13.9,2.4,25.7*,-13.9,0.3,3.4
CN1CCN(C(=O)c2ccc3c(Cl)c4c(nc3c2)CCCC4)CC1,15.3*,9.7,5.4,5.7,1.2,-3.4
Cc1c(C(=O)NCCC2=CCCCC2)oc2ccc(S(=O)(=O)N3CCOCC3)cc12,-14.4,27.8*,-23.0,13.9,16.1,2.6
O=C(C[n+]1ccn(CCCNP2(=O)C=C(c3ccccc3)OC(c3ccccc3)=C2)c1)c1cccs1,-3.3,4.6,0.9,-4.6,0.4,-10.6
COc1cc(C2Nc3ccc4ccccc4c3C3=C2C(=O)CC(C)(C)C3)ccc1OC(C)C(=O)O (centres undefined),-1.1,4.9,-6.2,7.6,0.2,-3.0
SMILES,CHRM4 PAM,CHRM5 antagonist,CHRM5 PAM,M4 antag,CHRM4 agonist,M5 ag
Cc1nc(NC(=O)c2ccco2)sc1-c1csc(Nc2ccc(Cl)cc2Cl)n1,13.6,20.5,17.1,-12.3,2.7,46.6*
CCON1C(=O)C2(CCCCC2)C(=O)C12C=CCCC2 (centres undefined),0.6,1.8,-1.6,-6.1,0.7,1.3
CCc1ccc(C(=O)C[n+]2cccc3cc(OC)ccc32)cc1,-11.7,9.5,-4.6,25.0,0.3,-21.7
COc1ccc(NC(=O)CSc2nnnn2C)cc1,0.5,9.5,-0.2,0.9,5.5,-0.4
CN(C(=O)c1cccc(NC(=O)Cc2cccc(NC(=O)C3CCN(C(=O)CCc4ccccc4)CC3)c2)c1)C1CC1,-5.9,-5.1,4.8,0.8,-0.7,-3.3
CN(C)CCOC1c2ccccc2CCc2ccc3ccccc3c21 (centres undefined),-12.2,33.2*,-30.4,12.0,6.4,-16.8
Cc1csc2c(N3CCN(C(=S)Nc4ccc(F)cc4F)CC3)ncnc12,-33.7,28.8*,-29.5,-17.8,15.2,4.8
CC(C)C[C@H](NC(=O)c1nc[nH]c1C(=O)N1CCN(C(=O)OC(C)(C)C)CC1)C(=O)OCc1ccccc1,1.6,16.3,-4.6,1.1,4.7,-8.5
NC(=S)NNC(=O)C12CC3CC(CC(C3)C1)C2,-9.2,5.3,1.0,9.7,42.2*,6.4
CCCCNc1c(-c2ccc(Sc3ccc(OC)cc3)cc2)nc2cc(C)ccn12,-12.8,11.2,-13.1,43.6*,3.8,-5.3
Nc1nc(Nc2ccccc2F)nc(NCc2ccccc2)c1[N+](=O)[O-],6.2,-4.6,19.1*,-8.0,-1.3,6.3
COc1ccc(CNC(=O)CN(C2CCCCC2)S(C)(=O)=O)cc1,26.0*,-2.9,7.0,-5.0,2.2,-3.1
CN1CCC(C2(O)c3ccccc3CSc3sccc32)CC1 (centres undefined),-6.4,10.6,-30.5,-1.5,1.2,-14.4
Cc1nc2ccccc2cc1OCc1ccc(Cl)cc1,-13.8,29.7*,-13.8,19.3,4.7,6.3
CCc1ccccc1NC(=O)c1ccc(CN2CCC(Cc3ccccc3)CC2)cc1,-21.0,13.9,-25.7,35.6*,5.7,-4.4
CCCNC(=O)C1CCN(S(=O)(=O)c2c(C)noc2/C=C\c2ccc(OC)cc2)CC1,-1.0,3.1,-4.6,0.5,1.6,0.5
Cc1ccc(NC(=O)CC2SC(=NC3CCCCC3)NC2=O)cc1 (centres undefined),18.4*,-1.9,0.9,-8.5,0.0,-5.1
COCc1c(C(=O)NCC(c2ccco2)N2CCCC2)oc2ccccc12 (centres undefined),2.5,-6.0,4.0,-17.1,0.4,-2.8
CCCCNC(=O)c1cc(-c2ccccc2)sc1N,17.8,-15.1,21.0*,-7.9,1.8,7.3
NC(=NCc1ccccc1)NN=Cc1ccnc2ccccc12,-2.1,2.0,-7.3,-9.1,9.1,2.4
CNc1ccc(/C=C\CCCO)cn1,-2.9,-5.0,1.8,-4.6,0.4,-1.0

# Bioassay records from PubChem BioAssay.
